# Reference: paper PMC12046021 (Nature Communications, 2025)
# Assays:
# PK study in mice = type: in vivo; conditions: male, ICR, mouse, plasma, po, 3 mg/kg
# PK study in rats = type: in vivo; conditions: male, Sprague Dawley, rat, plasma, po, 3 mg/kg
# IKZF2 [1] = target: T1, IKZF2 (Homo sapiens, UniProt Q96SW2+Q9UKS7); assay: IKZF2 HiBiT degradation assay in HEK293 cells; type: cell-based; conditions: for Dmax: HEK293, read-out: IKZF2 degradation Dmax
# IL-2 = IL-2 production in Jurkat cells; type: cell-based, human; conditions: Jurkat stimulated with anti-CD3/CD28, bead-to-cell ratio 1:4
# SALL4 = SALL4 (Homo sapiens, UniProt Q9UJQ4); assay: SALL4 HiBiT degradation assay in HEK293 cells; type: cell-based
# Method in brief: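 Each HiBiT-tagged target construct was integrated into the FRT site by the FLP-IN system, and integration was checked by lytic HiBiT detection. Cells got test compound at 0.017 nM to 10 µM, with DMSO as vehicle control, for 6 h. HiBiT signal was then read by lytic luminescence detection. DC50 and Dmax came from a four-parameter dose-response fit.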
# hERG channel = hERG channel (Homo sapiens, UniProt Q12809); assay: hERG channel inhibition, manual patch-clamp; type: cell-based
# IKZF2 [2] = target: T1, IKZF2; assay: IKZF2 FACS assay in primary human Tregs; type: cell-based; conditions: read-out: IKZF2 degradation Dmax in human Treg cells
# Method in brief: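 Thawed human PBMCs were resuspended in RPMI with 10% FBS and 1% P/S. They were treated with test compound at 0.05 nM to 1 μM, with DMSO as vehicle control, for 3 or 6 h. IKZF2 in Treg cells was then assessed by FACS under a defined gating strategy.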
# T1 sequence (Q9UKS7 whole entry): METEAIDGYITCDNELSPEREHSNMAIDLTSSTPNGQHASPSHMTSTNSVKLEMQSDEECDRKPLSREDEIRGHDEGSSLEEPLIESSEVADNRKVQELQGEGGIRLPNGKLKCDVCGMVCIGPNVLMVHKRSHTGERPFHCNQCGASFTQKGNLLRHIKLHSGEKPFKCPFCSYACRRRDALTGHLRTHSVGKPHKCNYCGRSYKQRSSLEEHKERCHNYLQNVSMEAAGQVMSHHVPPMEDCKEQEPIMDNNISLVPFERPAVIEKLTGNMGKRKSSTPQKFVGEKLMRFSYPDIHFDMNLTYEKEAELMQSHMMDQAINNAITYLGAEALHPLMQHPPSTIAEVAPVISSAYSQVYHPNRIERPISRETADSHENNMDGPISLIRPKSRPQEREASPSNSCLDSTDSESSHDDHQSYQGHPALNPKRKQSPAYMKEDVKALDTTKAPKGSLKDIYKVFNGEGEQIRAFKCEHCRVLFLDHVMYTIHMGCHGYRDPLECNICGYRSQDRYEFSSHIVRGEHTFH
# T1 sequence (Q96SW2 whole entry): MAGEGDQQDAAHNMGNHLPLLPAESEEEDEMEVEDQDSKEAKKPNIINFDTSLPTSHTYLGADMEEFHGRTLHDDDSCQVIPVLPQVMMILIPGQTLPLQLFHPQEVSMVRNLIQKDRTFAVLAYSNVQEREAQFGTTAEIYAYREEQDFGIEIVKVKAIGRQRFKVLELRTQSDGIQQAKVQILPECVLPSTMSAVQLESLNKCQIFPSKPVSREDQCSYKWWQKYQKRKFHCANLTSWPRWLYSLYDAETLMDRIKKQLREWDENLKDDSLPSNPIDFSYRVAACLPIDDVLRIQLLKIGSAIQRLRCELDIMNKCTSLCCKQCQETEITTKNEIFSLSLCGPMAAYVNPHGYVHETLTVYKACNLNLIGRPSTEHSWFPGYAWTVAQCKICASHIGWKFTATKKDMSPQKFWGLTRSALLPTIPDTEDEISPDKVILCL
# T1 sequence (Q16531 whole entry partner): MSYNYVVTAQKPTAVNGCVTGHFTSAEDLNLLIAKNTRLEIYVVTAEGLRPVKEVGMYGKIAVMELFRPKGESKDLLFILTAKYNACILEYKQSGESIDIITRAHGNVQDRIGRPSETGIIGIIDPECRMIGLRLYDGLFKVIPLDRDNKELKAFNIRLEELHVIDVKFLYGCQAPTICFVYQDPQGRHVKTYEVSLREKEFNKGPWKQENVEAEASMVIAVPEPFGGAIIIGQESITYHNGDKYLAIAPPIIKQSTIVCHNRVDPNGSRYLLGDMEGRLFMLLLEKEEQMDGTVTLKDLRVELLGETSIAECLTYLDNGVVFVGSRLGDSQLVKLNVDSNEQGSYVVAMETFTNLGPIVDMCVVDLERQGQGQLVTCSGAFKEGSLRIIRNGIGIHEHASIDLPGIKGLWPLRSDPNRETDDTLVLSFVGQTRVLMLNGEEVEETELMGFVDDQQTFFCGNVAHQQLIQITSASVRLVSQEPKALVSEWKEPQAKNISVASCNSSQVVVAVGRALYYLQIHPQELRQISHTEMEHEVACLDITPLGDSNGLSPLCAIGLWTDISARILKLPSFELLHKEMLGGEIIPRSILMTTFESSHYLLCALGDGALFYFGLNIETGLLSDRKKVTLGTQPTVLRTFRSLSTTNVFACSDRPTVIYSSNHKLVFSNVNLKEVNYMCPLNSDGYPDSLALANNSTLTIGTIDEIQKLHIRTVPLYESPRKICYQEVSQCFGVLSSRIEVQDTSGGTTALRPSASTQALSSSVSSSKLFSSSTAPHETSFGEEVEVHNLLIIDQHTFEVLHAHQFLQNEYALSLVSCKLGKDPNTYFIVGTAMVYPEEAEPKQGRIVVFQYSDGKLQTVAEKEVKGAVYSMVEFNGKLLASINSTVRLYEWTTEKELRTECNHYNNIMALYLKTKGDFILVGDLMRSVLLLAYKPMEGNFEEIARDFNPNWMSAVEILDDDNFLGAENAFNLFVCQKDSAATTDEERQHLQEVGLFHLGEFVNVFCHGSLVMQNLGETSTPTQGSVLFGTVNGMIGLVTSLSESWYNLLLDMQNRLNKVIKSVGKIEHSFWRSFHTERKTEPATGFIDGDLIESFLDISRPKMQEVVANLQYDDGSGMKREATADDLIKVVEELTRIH
# Sequence of SALL4 (Q96SW2 whole entry partner): as the sequence (Q96SW2 whole entry) above
# Sequence of SALL4 (Q16531 whole entry partner): as the sequence (Q16531 whole entry partner) above
# Sequence of SALL4 (Q9UJQ4 whole entry): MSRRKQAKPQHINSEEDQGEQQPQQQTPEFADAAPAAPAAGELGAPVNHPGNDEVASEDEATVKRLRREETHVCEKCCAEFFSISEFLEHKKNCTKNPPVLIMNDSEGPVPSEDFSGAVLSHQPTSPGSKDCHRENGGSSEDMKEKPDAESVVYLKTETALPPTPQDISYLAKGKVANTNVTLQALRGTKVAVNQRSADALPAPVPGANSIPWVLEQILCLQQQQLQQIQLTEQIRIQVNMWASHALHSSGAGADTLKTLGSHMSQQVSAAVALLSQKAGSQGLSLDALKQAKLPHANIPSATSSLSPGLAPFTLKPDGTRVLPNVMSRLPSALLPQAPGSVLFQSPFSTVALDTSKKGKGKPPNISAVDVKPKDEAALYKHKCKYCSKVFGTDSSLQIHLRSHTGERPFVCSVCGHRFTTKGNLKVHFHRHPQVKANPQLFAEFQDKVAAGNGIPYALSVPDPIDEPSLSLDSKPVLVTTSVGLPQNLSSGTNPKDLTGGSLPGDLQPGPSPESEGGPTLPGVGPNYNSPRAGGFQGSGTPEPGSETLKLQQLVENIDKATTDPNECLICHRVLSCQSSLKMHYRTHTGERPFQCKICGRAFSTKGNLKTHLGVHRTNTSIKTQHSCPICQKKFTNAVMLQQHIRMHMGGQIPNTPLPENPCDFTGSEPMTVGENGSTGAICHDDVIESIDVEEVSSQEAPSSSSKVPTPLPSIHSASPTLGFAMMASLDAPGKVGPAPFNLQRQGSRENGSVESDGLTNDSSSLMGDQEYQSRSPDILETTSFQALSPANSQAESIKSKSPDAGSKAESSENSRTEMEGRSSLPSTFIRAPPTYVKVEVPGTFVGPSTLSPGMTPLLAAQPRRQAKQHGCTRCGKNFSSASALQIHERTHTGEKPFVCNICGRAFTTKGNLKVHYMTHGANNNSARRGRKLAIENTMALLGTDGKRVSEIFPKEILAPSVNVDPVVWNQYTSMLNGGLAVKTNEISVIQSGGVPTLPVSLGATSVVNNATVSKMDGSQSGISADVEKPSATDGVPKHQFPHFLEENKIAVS
# Sequence of hERG channel (Q12809 whole entry): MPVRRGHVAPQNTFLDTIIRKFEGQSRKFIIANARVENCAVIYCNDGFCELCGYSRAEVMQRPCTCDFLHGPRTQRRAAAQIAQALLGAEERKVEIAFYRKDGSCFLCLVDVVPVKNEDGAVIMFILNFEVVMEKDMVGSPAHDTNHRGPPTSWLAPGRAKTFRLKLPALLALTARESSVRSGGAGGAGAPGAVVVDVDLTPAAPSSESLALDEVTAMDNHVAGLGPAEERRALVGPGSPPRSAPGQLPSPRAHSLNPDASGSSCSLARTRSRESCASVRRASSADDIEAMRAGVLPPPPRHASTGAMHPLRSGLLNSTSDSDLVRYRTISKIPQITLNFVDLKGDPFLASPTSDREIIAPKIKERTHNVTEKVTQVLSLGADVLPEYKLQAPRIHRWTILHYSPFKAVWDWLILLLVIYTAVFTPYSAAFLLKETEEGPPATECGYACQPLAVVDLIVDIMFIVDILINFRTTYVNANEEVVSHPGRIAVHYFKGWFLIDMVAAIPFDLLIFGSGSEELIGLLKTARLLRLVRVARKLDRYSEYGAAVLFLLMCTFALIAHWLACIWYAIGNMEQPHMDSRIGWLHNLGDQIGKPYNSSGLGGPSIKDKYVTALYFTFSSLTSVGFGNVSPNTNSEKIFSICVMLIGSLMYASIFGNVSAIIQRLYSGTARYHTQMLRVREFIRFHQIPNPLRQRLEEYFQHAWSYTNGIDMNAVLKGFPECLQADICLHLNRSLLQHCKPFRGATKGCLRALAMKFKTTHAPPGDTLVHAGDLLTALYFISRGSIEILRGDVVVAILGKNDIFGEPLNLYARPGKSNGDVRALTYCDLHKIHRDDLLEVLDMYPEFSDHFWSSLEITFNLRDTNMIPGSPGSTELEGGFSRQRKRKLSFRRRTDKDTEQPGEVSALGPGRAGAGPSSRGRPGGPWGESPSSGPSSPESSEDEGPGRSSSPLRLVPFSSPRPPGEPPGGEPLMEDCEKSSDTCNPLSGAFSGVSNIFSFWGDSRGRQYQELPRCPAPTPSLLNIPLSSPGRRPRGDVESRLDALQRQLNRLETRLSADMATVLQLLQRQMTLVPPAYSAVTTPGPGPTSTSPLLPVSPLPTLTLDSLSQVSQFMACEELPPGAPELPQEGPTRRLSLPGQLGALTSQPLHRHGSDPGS
Structure (SMILES),Dmax (IKZF2 [1]),other results
O=C1CCC(N2Cc3c(ccc4c3OCC43CCN(Cc4ccccc4)CC3)C2=O)C(=O)N1 (stereo not drawn) [Compound 5],–,AUC (PK study in mice): 1340 ng·h/mL; AUC (PK study in rats): 1170 ng·h/mL
O=C1CCC(N2Cc3c(ccc4c3OCC43CCC(Oc4ccccc4)CC3)C2=O)C(=O)N1 (stereo not drawn) [Compound 7],38%,–
O=C1CCC(N2Cc3c(ccc4c3OCC43CCN(Cc4ccccc4)C3)C2=O)C(=O)N1 (stereo not drawn) [Compound 8],33%,–
O=C1CCC(N2Cc3c(ccc4c3OCC43CCCN(Cc4ccccc4)CC3)C2=O)C(=O)N1 (stereo not drawn) [Compound 9],17%,–
O=C1CCC(N2Cc3c(ccc4c3OCCC43CCN(Cc4ccccc4)CC3)C2=O)C(=O)N1 (stereo not drawn) [Compound 10],39%,–
O=C1CCC(N2Cc3c(ccc4c3OCC43CCN(Cc4ccccc4)CC3(F)F)C2=O)C(=O)N1 (stereo not drawn) [Compound 12],68%,–
O=C1CCC(N2Cc3c(ccc4c3OCC43CCN(CC4CCCCC4)CC3)C2=O)C(=O)N1 (stereo not drawn) [Compound 13],69%,–
O=C1CCC(N2Cc3c(ccc4c3OCC43CCN(Cc4ccccn4)CC3)C2=O)C(=O)N1 (stereo not drawn) [Compound 14],64%,–
O=C1CCC(N2Cc3c(ccc4c3OCC43CCN(Cc4ccsc4)CC3)C2=O)C(=O)N1 (stereo not drawn) [Compound 15],84%,–
O=C1CCC(N2Cc3cc(C4CCN(Cc5ccccc5)CC4)ccc3C2=O)C(=O)N1 (stereo not drawn) [DKY709],73%,"time to reach maximal IKZF2 degradation (Dmax plateau) (IKZF2 [1]; IKZF2 HiBiT, HEK293): > 6 h; DC50 (IKZF2 [1]; read-out: IKZF2 degradation DC50, HiBiT, HEK293, 6 h): 1.5 nM; IL-2 concentration in the supernatant (in words) (IL-2): increase in IL-2 concentration in the supernatant; Dmax (SALL4; HEK293, read-out: SALL4 degradation Dmax): 55%; DC50 (SALL4; read-out: SALL4 degradation DC50, HiBiT, HEK293, 6 h): 4.9 nM; hERG inhibition IC30 (hERG channel): 3.0 µM; Dmax (IKZF2 [2]): 73%"
